High-throughput results as filed in PubChem.
ATG4B inh: ATG4B (human) cysteine protease inhibition | Q9Y4P1 | ATG4B cleavage of LC3-PLA2, NBD-HPC fluorescence, 1 h | inhibition, % at 8.33 µM | 0.51% of 340,000 active | AID 504462; in the data active = inhibition above about 40%
Target sequence (Q9Y4P1 whole entry, looked up): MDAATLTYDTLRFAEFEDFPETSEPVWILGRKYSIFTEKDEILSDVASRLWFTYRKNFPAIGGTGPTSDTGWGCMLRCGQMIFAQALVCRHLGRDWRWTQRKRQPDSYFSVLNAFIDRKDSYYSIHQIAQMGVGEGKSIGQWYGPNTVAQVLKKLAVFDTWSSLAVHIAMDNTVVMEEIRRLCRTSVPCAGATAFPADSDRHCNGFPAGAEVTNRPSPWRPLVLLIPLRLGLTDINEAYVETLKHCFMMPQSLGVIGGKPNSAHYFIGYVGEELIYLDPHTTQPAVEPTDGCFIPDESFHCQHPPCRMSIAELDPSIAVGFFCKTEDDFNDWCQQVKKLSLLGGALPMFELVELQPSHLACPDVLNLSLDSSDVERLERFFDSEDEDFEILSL
ABCB6 inh MLPCN: inhibitors of human ABC transporter ABCB6. AID 602162. K562-ABCB6 porphyrin accumulation, flow cytometry, 1 h; active compounds read low. 0.19% of 360,000 active. Q9NP58. fluorescence ratio to DMSO, % at 10 µM;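 active = fluorescence ratio to DMSO below 75%, the collection mean minus 3 SD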;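 also: signal is porphyrin accumulated inside mitochondria; 100% equals median channel fluorescence of DMSO control wells; lower ratio means ABCB6 inhibition with less porphyrin fluorescence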
Granule exo inh: blocks lytic granule exocytosis | TALL-104 LAMP-1 surface exposure, flow cytometry; cells stimulated with thapsigargin and PMA | inhibition, % at 10 µM | 0.66% of 360,000 active | AID 651702;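 active = inhibition above about 55%, limit read from the data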
CendR NRP1 mod: NRP-1/CendR interaction modulation; O14786; FAM-RPARPAR peptide binding to NRP-1, fluorescence polarization; inhibition, % at 25 µM; 0.85% of 360,000 active; AID 602438;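 active = inhibition or corrected inhibition above about 18%, plus a signal ratio from 0.5 to 1.5, limit read from the data, passing the limit was not always enough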
Arr AP2 block: human beta-arrestin and AP2 interaction inhibition; AID 504490; inhibition, % at 10 µM; FITC-arrestin peptide / GST-AP2 beads, flow cytometry; AP2 beta2 appendage carries R879A mutation; 0.31% of 340,000 active;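 active = inhibition above a set limit, near 3 SD of compounds lacking own fluorescence, cut at about 54% in these data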;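 also: plate controls were DMSO wells for no effect and 5 µM unlabelled arrestin peptide for full effect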
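System: GST-AP2 R879A glutathione beads | Also added: FITC-arrestin peptide, 50 nM | Times: 12 min plus 1 h, RT | Signal: Bead flow cytometry, FITC channel | Buffer or medium: PBS with 0.05% Tween 20 and 0.1% BSA | Read-out basis: Percent drop in bead-associated FITC signal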
Myeloid diff MLP: myeloid differentiation induction; ER-HoxA9 myeloid progenitors, lysozyme-GFP differentiation, flow cytometry; calls only at 10 µM; 1% of 360,000 active;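 active = normalized GFP-positive differentiation at or above the plate's own cutoff, the solvent-only control mean plus 3 SD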;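 also: cells exposed to compound for four days before flow analysis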
ATG4B conf: ATG4B (human) inhibition, single-dose confirmed; shares compounds with ATG4B inh; ATG4B protease fluorescent substrate cleavage assay; inhibition, % at 8.33 µM; 92% of 320 active; AID 504757; in the data active = inhibition above about 39%
PLA2 counter: inhibits human PLA2, flagging false ATG4B inhibitors. shares compounds with ATG4B inh. purified PLA2, NBD-C6-HPC fluorescence, 45 min. inhibition, % at 8.33 µM. 66% of 1,600 active. AID 588402; in the data active = inhibition above about 50%
* hit, by the source's call; i = inactive; ? = inconclusive; / = not tested or not shown. This is a sample that favours compounds with a hit; in the whole collection about 3.3% have one here.

SMILES | ATG4B inh | ABCB6 inh MLPCN | Granule exo inh | CendR NRP1 mod | Arr AP2 block | Myeloid diff MLP | PLA2 counter | others
Cc1ccsc1/C=C1\CCc2ccccc2C1=O | 46* | 99 | -1 | -11 | 25 | i | 68*
COC(=O)c1ccc(CSc2nc3ccccc3c(=O)n2-c2ccccc2)o1 | 65* | 97 | 19 | -4 | 1 | i | 73*
NC(=O)C1CCCCc2c1[nH]c1ccc(Cl)cc21 (centres undefined) | 56* | 97 | -25 | 3 | -19 | i | 51*
CCN(c1ccc(NC(=O)COC(=O)C(C)N=C2NS(=O)(=O)c3ccccc32)cc1)C(C)C (centres undefined) | -7 | 104 | -4 | -4 | 27 | i | /
CC(C)C[C@H](NC(=O)OC(C)(C)C)C(=O)N/N=C/C1=Cc2ccccc2OC1C (some centres undefined) | 42* | 98 | -1 | -3 | 7 | i | 31 | ATG4B conf=69*
COc1cc(/C=C/C(=O)OCC(=O)N2CCC(C)CC2)ccc1O | 2 | 99 | -4 | 3 | -9 | i | /
O=C(NCCc1ccccc1)C(=O)NCCC1CCCCN1S(=O)(=O)c1ccccc1 (centres undefined) | -6 | 101 | 4 | -3 | 14 | i | /
O=S(Cc1ccccc1)CC(O)(c1ccc(Cl)cc1)c1ccc(Cl)cc1 (centres undefined) | 55* | 90 | 4 | -9 | 1 | i | 60*
C/C(N)=C(/C#N)C(=O)CSc1nc2ccccc2c(=O)n1-c1ccc(C)c(Cl)c1 | 47* | 103 | 0 | -1 | 3 | i | 49
Cc1ccc2c(c1)c1c(n2C)C(C(N)=O)CCC1 (centres undefined) | 62* | 89 | 0 | -2 | -1 | i | 69*
O=C(c1ccc(Cn2c(=S)[nH]c3ccccc3c2=O)cc1)N1CCN(c2ccccn2)CC1 | 47* | 95 | -12 | -14 | -12 | i | 66*
O=C(/C=C\c1ccccc1OC(=O)c1ccccc1F)c1cc2ccccc2o1 | 45* | 102 | 5 | -8 | 3 | ? | 51*
CCC(C)N(C(=O)COc1ccc(Br)cc1C=O)C1CCS(=O)(=O)C1 (centres undefined) | 42* | 102 | -4 | -11 | 0 | i | 48 | ATG4B conf=57*
O=C(NCCc1ccccc1Cl)C1CCC(=O)N(CC2CCCCC2)C1 (centres undefined) | 4 | 95 | 0 | 10 | 2 | i | /
CCc1nc2ccc(C(=O)NCCCN3CCCC3=O)cn2c1N(C)C(=O)c1cccc(OC)c1 | / | 96 | 1 | 5 | / | i | /
CN(CC(=O)NCc1ccco1)S(=O)(=O)c1ccc(F)cc1 | -1 | 92 | 9 | 1 | -5 | i | /
COc1ccc(NC(=O)Nc2nc(C)cc(C)n2)c(OC)c1 | 4 | 106 | -5 | 7 | 10 | i | /
CN(C)c1ccc(C(CNS(=O)(=O)c2ccc(F)cc2)c2c[nH]c3ccccc23)cc1 (centres undefined) | 8 | 104 | 3 | -14 | 48 | i | /
COc1ccc(Br)cc1CNC(=O)C1CCN(S(=O)(=O)N2CCC(C)CC2)CC1 | 42* | 94 | 6 | 6 | 13 | i | 42 | ATG4B conf=67*
COCCOc1ccc(C(F)(F)F)cc1NC(=O)CN1C(=O)NC2(CCc3ccccc32)C1=O (centres undefined) | 99* | 99 | 0 | -8 | -8 | i | 4
COC(=O)C1=C(C(=O)OC)[C@@H]2N(C)c3ccc(OC)cc3[C@@]23C[C@@H](C(=O)OC)N(C(=O)c2ccc(Br)cc2)C3=N1 | 7 | 95 | -14 | -1 | 17 | i | /
COc1ccc(S(=O)(=O)N2CCC(C(=O)NCCOc3ccccc3F)CC2)cc1OC | -4 | 103 | -3 | -6 | 6 | i | /
C[C@H](NC(=O)N1CCn2c1nc1ccccc12)C(=O)NC1CC1 | -13 | 98 | -1 | 10 | -8 | i | /
COc1ccc(C(=O)Nc2cccc(-c3ccc4nncn4n3)c2)cc1 | 3 | 95 | 3 | 9 | 23 | i | /
